Experimental data taken from ChEMBL document CHEMBL2424590, “4-[18F]Fluoro-m-hydroxyphenethylguanidine: a radiopharmaceutical for quantifying regional cardiac sympathetic nerve density with positron emission tomography” (J Med Chem, 2013).

Assays:
[1] = Drug uptake in rhesus macaque monkey myocardium at 0.1 mCi by Patlak plot analysis; type: ADME, tissue-based, Macaca mulatta; conditions: in vivo
Method in brief: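 Same monkey for all studies. Desipramine (0.010, 0.0316, 0.10 or 1.0 mg/kg; n = 1 each) in 2.0 mL saline infused i.v. over 20 min, with tracer injected 10 min after the infusion ended; 4 control studies. ROIs on myocardium and basal LV blood pool drawn on summed final four frames. Cp(t) derived from Cwb(t) × intact fraction × Cp/Cwb. Ki from compartmental modelling and Kp as Patlak slope, fitted against DMI dose to a variable-slope sigmoidal model.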

Muscle tissue = assay: Biodistribution in Sprague-Dawley rat muscle at 20 to 120 uCi, iv after 120 mins by gamma counting analysis; type: ADME, organism-based; conditions: in vivo, 2 h
Method in brief: (§1)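 Sprague-Dawley rats (280–330 g), 2 male and 2 female per time point (5, 30, 60, 120 min), under light isoflurane, received a tail-vein bolus of 20–120 μCi tracer in 0.05–0.10 mL isotonic 60 mM sodium phosphate, pH 5.4. Tissues were weighed and gamma-counted. Decay-corrected dpm/g was normalized to injected dpm per kg body weight (%ID·kg/g).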

Rattus norvegicus [2] = assay: Biodistribution in Sprague-Dawley rat uterus at 20 to 120 uCi, iv after 120 mins by gamma counting analysis; type: ADME, organism-based; conditions: in vivo, 2 h
Method in brief: (§2)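 Male and female rats (2 per sex per time point, 280–330 g) under light isoflurane given tail-vein bolus of 20–120 μCi tracer in 0.05–0.10 mL isotonic 60 mM sodium phosphate, pH 5.4. Tissues sampled at 5, 30, 60 or 120 min, weighed and gamma-counted. Decay-corrected dpm per gram normalised to injected dpm and body weight, given as %ID·kg/g.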

Rattus norvegicus [3] = assay: Biodistribution in Sprague-Dawley rat stomach at 20 to 120 uCi, iv after 120 mins by gamma counting analysis; type: ADME, organism-based; conditions: in vivo, 2 h; method in brief: as §2
Kidney [4] = assay: Biodistribution in Sprague-Dawley rat kidney at 20 to 120 uCi, iv after 120 mins by gamma counting analysis; type: ADME, organism-based; conditions: in vivo, 2 h; method in brief: as §1
Spleen [5] = assay: Biodistribution in Sprague-Dawley rat spleen at 20 to 120 uCi, iv after 120 mins by gamma counting analysis; type: ADME, organism-based; conditions: in vivo, 2 h; method in brief: as §1
Liver [6] = assay: Biodistribution in Sprague-Dawley rat liver at 20 to 120 uCi, iv after 120 mins by gamma counting analysis; type: ADME, organism-based; conditions: in vivo, 2 h; method in brief: as §1
Ovary [7] = assay: Biodistribution in Sprague-Dawley rat ovary at 20 to 120 uCi, iv after 60 mins by gamma counting analysis; type: ADME, organism-based, Female gonad; conditions: in vivo, 1 h
Method in brief: as §1, with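 “g)” for “g), 2 male and 2 female per time point (5, 30, 60, 120 min),”, “isoflurane” for “isoflurane,”, “Sampling was at 5, 30, 60 or 120 min. […]” for “Tissues”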

Kidney [8] = assay: Biodistribution in Sprague-Dawley rat kidney at 20 to 120 uCi, iv after 60 mins by gamma counting analysis; type: ADME, organism-based; conditions: in vivo, 1 h; method in brief: as §1
Adrenal [9] = assay: Biodistribution in Sprague-Dawley rat adrenal at 20 to 120 uCi, iv after 60 mins by gamma counting analysis; type: ADME, organism-based, Adrenal tissue; conditions: in vivo, 1 h; method in brief: as §1
Liver [10] = assay: Biodistribution in Sprague-Dawley rat liver at 20 to 120 uCi, iv after 60 mins by gamma counting analysis; type: ADME, organism-based; conditions: in vivo, 1 h; method in brief: as §1
Blood [11] = assay: Biodistribution in Sprague-Dawley rat blood at 20 to 120 uCi, iv after 30 mins by gamma counting analysis; type: ADME, organism-based; conditions: in vivo, 0.5 h; method in brief: as §1
Bone = assay: Biodistribution in Sprague-Dawley rat bone at 20 to 120 uCi, iv after 30 mins by gamma counting analysis; type: ADME, organism-based, Bone element; conditions: in vivo, 0.5 h; method in brief: as §1
Rattus norvegicus [12] = assay: Biodistribution in Sprague-Dawley rat uterus at 20 to 120 uCi, iv after 30 mins by gamma counting analysis; type: ADME, organism-based; conditions: in vivo, 0.5 h; method in brief: as §2
Ovary [13] = assay: Biodistribution in Sprague-Dawley rat ovary at 20 to 120 uCi, iv after 30 mins by gamma counting analysis; type: ADME, organism-based, Female gonad; conditions: in vivo, 0.5 h
Method in brief: as §1, with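 “g)” for “g), 2 male and 2 female per time point (5, 30, 60, 120 min),”, “isoflurane” for “isoflurane,”, “Sampling was at 5, 30, 60 or 120 min. […]” for “Tissues”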

Rattus norvegicus [14] = assay: Biodistribution in Sprague-Dawley rat stomach at 20 to 120 uCi, iv after 30 mins by gamma counting analysis; type: ADME, organism-based; conditions: in vivo, 0.5 h; method in brief: as §2
Kidney [15] = assay: Biodistribution in Sprague-Dawley rat kidney at 20 to 120 uCi, iv after 30 mins by gamma counting analysis; type: ADME, organism-based; conditions: in vivo, 0.5 h; method in brief: as §1
Adrenal [16] = assay: Biodistribution in Sprague-Dawley rat adrenal at 20 to 120 uCi, iv after 30 mins by gamma counting analysis; type: ADME, organism-based, Adrenal tissue; conditions: in vivo, 0.5 h; method in brief: as §1
Spleen [17] = assay: Biodistribution in Sprague-Dawley rat spleen at 20 to 120 uCi, iv after 30 mins by gamma counting analysis; type: ADME, organism-based; conditions: in vivo, 0.5 h; method in brief: as §1
Heart = assay: Biodistribution in Sprague-Dawley rat heart at 20 to 120 uCi, iv after 30 mins by gamma counting analysis; type: ADME, organism-based; conditions: in vivo, 0.5 h; method in brief: as §1
Rattus norvegicus [18] = assay: Biodistribution in Sprague-Dawley rat eyeballs at 20 to 120 uCi, iv after 30 mins by gamma counting analysis; type: ADME, organism-based, Eyeball of camera-type eye; conditions: in vivo, 0.5 h; method in brief: as §1
Blood [19] = assay: Biodistribution in Sprague-Dawley rat blood at 20 to 120 uCi, iv after 5 mins by gamma counting analysis; type: ADME, organism-based; conditions: in vivo; method in brief: as §1
Kidney [20] = assay: Biodistribution in Sprague-Dawley rat kidney at 20 to 120 uCi, iv after 5 mins by gamma counting analysis; type: ADME, organism-based; conditions: in vivo; method in brief: as §1
Adrenal [21] = assay: Biodistribution in Sprague-Dawley rat adrenal at 20 to 120 uCi, iv after 5 mins by gamma counting analysis; type: ADME, organism-based, Adrenal tissue; conditions: in vivo; method in brief: as §1
Lung = assay: Biodistribution in Sprague-Dawley rat lung at 20 to 120 uCi, iv after 5 mins by gamma counting analysis; type: ADME, organism-based; conditions: in vivo; method in brief: as §1
Rattus norvegicus [22] = assay: Biodistribution in Sprague-Dawley rat eyeballs at 20 to 120 uCi, iv after 5 mins by gamma counting analysis; type: ADME, organism-based, Eyeball of camera-type eye; conditions: in vivo; method in brief: as §1
Nucleic Acid = assay: Ratio of drug level in plasma to whole blood in rhesus macaque monkey at 5 to 6 mCi, iv by RP-HPLC analysis; type: ADME, organism-based, Macaca mulatta; conditions: in vivo
Method in brief: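 Venous monkey blood samples taken during PET were centrifuged 1 min at 12000 × g to separate plasma from RBCs. 0.1 mL aliquots of whole blood and plasma were gamma-counted, and decay-corrected counts gave Cp/Cwb for each sample. A pre-scan sample spiked with 0.1 mCi tracer was incubated 60–70 min at 37 °C and processed the same way.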

Plasma = assay: Metabolic stability in rhesus macaque monkey plasma assessed as retention time of [18F]-2-fluoro-5-(2-guanidinoethyl)phenyl hydrogen sulfate at 5 to 6 mCi, iv by RP-HPLC analysis; type: ADME, organism-based, Macaca mulatta; conditions: in vivo
Method in brief: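 Six venous samples (1.5–2.0 mL; typically 1, 2, 4, 10, 30, 60 min) drawn during the monkey PET scan into heparin and centrifuged 1 min at 12000 × g. Plasma deproteinised with HClO₄ (final 0.4 N), spun, neutralised with KOH to pH 7.0–7.5 and filtered twice (0.22 μm). Analysed by reverse-phase HPLC (10% EtOH in 60 mM NaH₂PO₄, pH 5.4, 1.0 mL/min) with NaI(Tl) radiodetection. Decay-corrected intact fraction per sample; T1/2 is the time at which 50% of plasma activity is metabolite.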

[23] = Drug uptake in rhesus macaque monkey liver at 5 to 6 mCi, iv after 90 mins by PET analysis; type: ADME, organism-based, Macaca mulatta; conditions: in vivo, 1.5 h
[24] = Drug uptake in rhesus macaque monkey left ventricle at 5 to 6 mCi, iv after 90 mins by PET analysis; type: ADME, organism-based, Macaca mulatta, Heart left ventricle; conditions: in vivo, 1.5 h
[25] = Half life in rat urinary bladder at 0.5 mCi by PET analysis; conditions: in vivo

- Kp [1]: 0.302 mL/min/g
- Drug uptake (Muscle tissue): 0.015 % ID/g
- Drug uptake (Rattus norvegicus [2]): 0.081 %IDKg/g
- Drug uptake (Rattus norvegicus [3]): 0.089 %IDKg/g
- Drug uptake (Kidney [4]): 0.078 %IDKg/g
- Drug uptake (Spleen [5]): 0.235 %IDKg/g
- Drug uptake (Liver [6]): 0.233 %IDKg/g
- Drug uptake (Ovary [7]): 0.142 %IDKg/g
- Drug uptake (Kidney [8]): 0.186 %IDKg/g
- Drug uptake (Adrenal [9]): 0.193 %IDKg/g
- Drug uptake (Liver [10]): 0.35 %IDKg/g
- Drug uptake (Blood [11]): 0.022 %ID·kg/g
- Drug uptake (Bone): 0.039 %ID·kg/g
- Drug uptake (Rattus norvegicus [12]): 0.155 %IDKg/g
- Drug uptake (Ovary [13]): 0.171 %IDKg/g
- Drug uptake (Rattus norvegicus [14]): 0.11 %IDKg/g
- Drug uptake (Kidney [15]): 0.183 %IDKg/g
- Drug uptake (Adrenal [16]): 0.181 %IDKg/g
- Drug uptake (Spleen [17]): 0.262 %IDKg/g
- Drug uptake (Heart): 0.602 %IDKg/g
- Drug uptake (Rattus norvegicus [18]): 0.04 %IDKg/g
- Drug uptake (Blood [19]): 0.062 %ID·kg/g
- Drug uptake (Kidney [20]): 1.398 %IDKg/g
- Drug uptake (Adrenal [21]): 0.203 %IDKg/g
- Drug uptake (Lung): 0.267 %IDKg/g
- Drug uptake (Rattus norvegicus [22]): 0.039 %IDKg/g
- Ratio (Nucleic Acid): 1.25
- Retention_time (Plasma): 8.2 min
- Drug uptake [23]: Not Active
- Drug uptake [24]: Active
- t1/2 [25]: 12 min
SMILES: N=C(N)NCCc1ccc([18F])c(O)c1
